According to ChEMBL document CHEMBL4819003, “Optimization of novel oxidative DIMs as Nur77 modulators of the Nur77-Bcl-2 apoptotic pathway” (Eur J Med Chem, 2021):
Active and inactive are the calls of the source. The calls are words filed in the database; no cut-off is given here.

Legend:
[1] = molecular target: T1, Nuclear receptor subfamily 4immunitygroup A member 1 (Homo sapiens, UniProt P22736); assay: Modulation of GFP-Nur77 (unknown origin) transfected in human HEK293T cells co-transfected with Flag-tagged Bcl2 assessed as interaction of Nur77 with Bcl2 in mitochondria at 0.5 uM measured after 2 hrs by confocal microscopy; details: filed as modulator
T1 sequence (P22736 whole entry, the tested form may be a part): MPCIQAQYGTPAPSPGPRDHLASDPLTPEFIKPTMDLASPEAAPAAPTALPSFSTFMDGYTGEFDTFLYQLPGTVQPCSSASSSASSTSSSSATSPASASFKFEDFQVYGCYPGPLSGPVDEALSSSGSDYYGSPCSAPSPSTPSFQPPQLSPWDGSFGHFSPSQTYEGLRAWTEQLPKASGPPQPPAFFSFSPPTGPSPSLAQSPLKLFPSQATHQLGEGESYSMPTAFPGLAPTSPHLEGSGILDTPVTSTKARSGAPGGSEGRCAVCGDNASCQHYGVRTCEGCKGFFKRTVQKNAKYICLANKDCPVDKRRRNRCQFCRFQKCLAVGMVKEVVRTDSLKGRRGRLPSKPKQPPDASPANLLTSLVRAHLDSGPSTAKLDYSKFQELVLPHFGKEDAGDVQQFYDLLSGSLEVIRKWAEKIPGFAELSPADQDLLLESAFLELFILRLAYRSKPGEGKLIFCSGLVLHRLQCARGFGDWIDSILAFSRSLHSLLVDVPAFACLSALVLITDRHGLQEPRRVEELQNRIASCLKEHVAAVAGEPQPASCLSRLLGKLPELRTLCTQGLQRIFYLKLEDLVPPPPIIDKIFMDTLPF
Outline: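 HEK293T cells were lipofectamine-cotransfected with Flag-Bcl-2 and GFP-Nur77 or GFP-Nur77-LBD, then given 0.5 μM compound for 2 h. Cells were fixed in 4% paraformaldehyde, permeabilised with 0.1% Triton X-100, blocked in 1% BSA and stained with anti-Flag plus DAPI. Mitochondrial colocalisation with Bcl-2 was read by confocal microscopy.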

[2] = Tmax in male/female Sprague-Dawley rat at 5 mg/kg, po measured for 36 hrs by LC-MS/MS analysis; type: ADME, organism-based; details: both, in vivo
Outline: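 Sprague-Dawley rats (200–220 g), four per route group (2 male, 2 female), given 0.5 mg/kg IV or 5 mg/kg orally in DMSO/T-80/H2O (1:5:94). Heparinized blood was sampled at 5 min–36 h after IV and at 0.5, 1, 3, 4, 6, 8, 10, 12, 24 and 36 h after oral dosing. Plasma was methanol (2% HCl)-precipitated with carbamazepine internal standard and quantified by LC-MS/MS. Parameters reported as mean ± SD.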

[3] = Selectivity index, ratio of IC50 for human NCM460 cells to IC50 for human HCT-116 cells; type: toxicity; details: NCM460 cells versus HCT-116 cells, read-out: Ratio IC50
SW-620 = assay: Induction of apoptosis in human SW-620 cells assessed as viable cells at 0.5 uM measured after 6 hrs by Annexin V-FITC/PI staining based flow cytometry method (reference value: 98.37%); type: functional; details: read-out: Activity
Outline: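 Cells seeded at 1×10^6 per well and treated with 0.5 µM for 6 h. Floating and adherent cells pooled, stained with Annexin V-FITC for 10 min and propidium iodide for 5 min, then analysed immediately by flow cytometry in FITC and PC5.5 channels. Mean ± SD, n = 3.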

Mus musculus = assay: Antitumour activity against FVB/N mammary tumor MMTV-PyMT mouse model assessed as inhibition of tumour growth at 3 mg/kg, po administered daily for 14 days; type: functional, organism-based; details: time 14.0 day
Outline: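 Female MMTV-PyMT transgenic mice (FVB/N background), 12 weeks old, randomized n = 6 per group; daily oral gavage 3 mg/kg for 14 days. Dosing solution: DMSO stock diluted in normal saline with 5.0% (V/V) Tween-80 to 3 mg/mL. Tumours weighed at end; mean ± SD, Student's t-test versus untreated controls.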

[4] = AUC (0 to t) in male/female Sprague-Dawley rat at 5 mg/kg, po measured for 36 hrs by LC-MS/MS analysis; type: ADME, organism-based; set-up: dose 5 mg/kg, time 36 hrs; details: both, in vivo
Outline: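 Four Sprague-Dawley rats per route (2 male, 2 female; 200–220 g) received 0.5 mg/kg IV or 5 mg/kg PO in DMSO/Tween-80/water (1:5:94). Heparinized blood was taken at 5 min–36 h after IV dosing and at 0.5, 1, 3, 4, 6, 8, 10, 12, 24 and 36 h after oral dosing. Methanol (2% HCl) precipitation with carbamazepine internal standard preceded LC-MS/MS; values are mean ± SD.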

[5] = molecular target: T1, Nuclear receptor subfamily 4immunitygroup A member 1; assay: Modulation of Myc-Nur77-LBD (unknown origin) transfected in human HEK293T cells assessed as induction of Myc-Nur77 mitochondrial targeting by measuring increase in Myc-Nur77 accumulation in mitochondria at 0.5 uM measured after 2 hrs by Mito-tracker dye based confocal microscopy method; details: filed as modulator
Outline: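 HEK293T cells transfected with Myc-Nur77-LBD were given 0.5 μM compound for 2 h, stained with Mito-Tracker and immunostained. Nur77 mitochondrial localisation was visualised by confocal microscopy.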

[6] = AUC (0 to t) in male Sprague-Dawley rat at 5 mg/kg, po measured for 36 hrs by LC-MS/MS analysis; type: ADME, organism-based; set-up: dose 5 mg/kg, time 36 hrs; details: in vivo
Outline: (§1)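 Sprague-Dawley rats (200–220 g), three per sex per route, were dosed at 0.5 mg/kg IV or 5 mg/kg PO in DMSO/Tween-80/water (1:5:94). Heparinized blood was drawn from 5 min to 36 h after IV dosing and from 1 h to 36 h after oral dosing. Plasma was deproteinized with methanol (2% HCl) plus carbamazepine internal standard, measured by LC-MS/MS, and reported as mean ± SD.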

[7] = AUC (0 to t) in female Sprague-Dawley rat at 0.5 mg/kg, iv measured for 36 hrs by LC-MS/MS analysis; type: ADME, organism-based; set-up: dose 0.5 mg/kg, time 36 hrs; details: in vivo; outline: as §1
[8] = Volume of distribution at steady state in female Sprague-Dawley rat at 0.5 mg/kg, iv measured for 36 hrs by LC-MS/MS analysis; type: ADME, organism-based; details: in vivo
Outline: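 Sprague-Dawley rats (200–220 g), three males and three females per route group. Dosed 5 mg/kg orally or 0.5 mg/kg IV as a solution in DMSO/T-80/H2O (1:5:94 by volume). Heparinized blood was drawn from 5 min to 36 h after IV and 1–36 h after oral dosing. Plasma was protein-precipitated with methanol (2% HCl) plus carbamazepine internal standard and assayed by LC-MS/MS. Parameters were taken from concentration-time data; n = 3 per sex, mean ± SD.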

## CS(=O)(=O)[O-].Cn1cc([C+](c2ccc(C(F)(F)F)cc2)c2c[nH]c3ccccc23)c2ccccc21
[1]
  Activity: Active
[2]
  Tmax: 3 h
[3]
  selectivity ratio: 50
SW-620
  viability at 0.5 µM: 7.08%
Mus musculus
  Activity: Active
[4]
  AUC(0-t) at 36 h: 734 ng·h/mL
[5]
  Activity: Active

## CS(=O)(=O)[O-].FC(F)(F)c1ccc([C+](c2c[nH]c3ccccc23)c2c[nH]c3ccccc23)cc1
[6]
  AUC(0-t) at 36 h: 2250 ng·h/mL
[7]
  AUC(0-t) at 36 h: 1730 ng·h/mL
[8]
  Vdss: 2.38 L/kg
